Measured values published in ChEMBL document CHEMBL1125678, “Quinazolineacetic acids and related analogues as aldose reductase inhibitors” (J Med Chem, 1991).

Assays:
[1] = target: Aldo-keto reductase family 1 member B1 (Bos taurus) (UniProt P16116); test: In vitro inhibition of Aldose reductase in partially purified bovine lens preparation at a concentration of 10e -7M.
In short: (§1)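 Enzyme from bovine lens, partially purified by the cited method with the final chromatographic step omitted. DL-Glyceraldehyde was the substrate. Test compounds were run in duplicate at 1×10⁻⁵, 1×10⁻⁶, 1×10⁻⁷ or 4×10⁻⁸ M. Values are % inhibition of enzymatic activity.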

[2] = target: Aldo-keto reductase family 1 member B1 (Bos taurus) (UniProt P16116); test: In vitro inhibition of Aldose reductase in partially purified bovine lens preparation at a concentration of 4*10e -8M.; in short: as §1
[3] = system: Rattus norvegicus; test: In vivo inhibition of galactitol accumulation in the sciatic nerve of rats fed 20% galactose for 4 day at 101 mg/kg/day dose; NS = No Significant inhibition of polyol accumulation; assay type: functional, organism-based
In short: (§2)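 Male Sprague-Dawley rats (50–70 g) in groups of six were fed chow with 20% (w/w) galactose. Controls received 20% glucose instead. Test compound was mixed into the diet, and dose was calculated from actual food intake. Rats were killed by decapitation after 4 days. Result is % lowering of tissue galactitol versus galactose-fed controls, as the mean of six animals, compared by Dunnett's multiple comparison.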

[4] = system: Rattus norvegicus; test: In vivo inhibition of galactitol accumulation in the diaphragm of rats fed 20% galactose for 4 day at 101 mg/kg/day dose; assay type: functional; in short: as §2
[5] = system: Rattus norvegicus; test: (§3) In vivo inhibition of galactitol accumulation in the sciatic nerve of rats fed 20% galactose for 4 day at 95 mg/kg/day dose; NS= No Significant inhibition of polyol accumulation; assay type: functional, organism-based
[6] = system: Rattus norvegicus; test: as §3; assay type: functional, organism-based; remark: listed apart in the source
[7] = target: Aldo-keto reductase family 1 member B1 (Bos taurus) (UniProt P16116); test: in vitro inhibition of aldose reductase in partially purified bovine lens preparation at a concentration of 10e -6M.
[8] = target: Aldo-keto reductase family 1 member B1 (Bos taurus) (UniProt P16116); test: In vitro inhibition of aldose reductase in partially purified bovine lens preparation at a concentration of 10e -7M.; in short: as §1
[9] = target: Aldo-keto reductase family 1 member B1 (Bos taurus) (UniProt P16116); test: In vitro inhibition of aldose reductase in partially purified bovine lens preparation at a concentration of 4*10e -8M.; in short: as §1
[10] = system: Rattus norvegicus; test: In vivo inhibition of galactitol accumulation in the sciatic nerve of rats fed 20% galactose for 4 day at 70 mg/kg/day dose; assay type: functional; in short: as §2
[11] = system: Rattus norvegicus; test: In vivo inhibition of galactitol accumulation in the diaphragm of rats fed 20% galactose for 4 day at 70 mg/kg/day dose; assay type: functional; in short: as §2
[12] = target: Aldo-keto reductase family 1 member B1 (Bos taurus) (UniProt P16116); test: In vitro inhibition of aldose reductase in partially purified bovine lens preparation at a concentration of 10e -5M.; settings: in the assay text read “10e -6M” for “10e -5M”; in short: as §1
[13] = system: Rattus norvegicus; test: In vivo inhibition of galactitol accumulation in the diaphragm of rats fed 20% galactose for 4 day at 95 mg/kg/day dose; assay type: functional; in short: as §2
[14] = system: Rattus norvegicus; test: In vivo inhibition of galactitol accumulation in the sciatic nerve of rats fed 20% galactose for 4 day at 96 mg/kg/day dose; assay type: functional
[15] = system: Rattus norvegicus; test: In vivo inhibition of galactitol accumulation in the diaphragm of rats fed 20% galactose for 4 day at 96 mg/kg/day dose; assay type: functional; in short: as §2
[16] = target: Aldo-keto reductase family 1 member B1 (Bos taurus) (UniProt P16116); test: In vitro inhibition of aldose reductase in partially purified bovine lens preparation at a concentration of 10e -6M.; in short: as §1
[17] = system: Rattus norvegicus; test: In vivo inhibition of galactitol accumulation in the sciatic nerve of rats fed 20% galactose for 4 day at 99 mg/kg/day dose; NS = No Significant inhibition of polyol accumulation; assay type: functional, organism-based
[18] = system: Rattus norvegicus; test: In vivo inhibition of galactitol accumulation in the diaphragm of rats fed 20% galactose for 4 day at 99 mg/kg/day dose; NS = No Significant inhibition of polyol accumulation; assay type: functional, organism-based; in short: as §2
[19] = target: Aldo-keto reductase family 1 member B1 (Bos taurus) (UniProt P16116); test: in vitro inhibition of Aldose reductase in partially purified bovine lens preparation at a concentration of 10e-6 M.
[20] = system: Rattus norvegicus; test: In vivo inhibition of galactitol accumulation in the sciatic nerve of rats fed 20% galactose for 4 day at 96 mg/kg/day dose; NS = No Significant inhibition of polyol accumulation; assay type: functional, organism-based
[21] = system: Rattus norvegicus; test: In vivo inhibition of galactitol accumulation in the sciatic nerve of rats fed 20% galactose for 4 day at 98 mg/kg/day dose; NS = No Significant inhibition of polyol accumulation; assay type: functional, organism-based
[22] = system: Rattus norvegicus; test: In vivo inhibition of galactitol accumulation in the diaphragm of rats fed 20% galactose for 4 day at 98 mg/Kg/day; NS = No Significant inhibition of polyol accumulation; assay type: functional, organism-based; in short: as §2
[23] = system: Rattus norvegicus; test: In vivo inhibition of galactitol accumulation in the sciatic nerve of rats fed 20% galactose for 4 day at 95 mg/kg/day dose; assay type: functional

Structure (SMILES) | Lowering [5] | Lowering [6] | inhibition [8] [%] | inhibition [9] [%] | other results
O=C(O)Cn1c2ccc([N+](=O)[O-])cc2c(=O)n1Cc1ccc(Br)cc1F |  |  |  |  | inhibition [1]: 60%; inhibition [2]: 36%; Lowering [3]: Not significant; Lowering [4]: 22%
O=C(O)Cn1c(=O)c2cc(Br)ccc2n(C(=O)c2ccccc2)c1=O | Not significant | Not significant |  |  | inhibition [7]: 46%
O=C(O)Cn1c(=O)n(Cc2ccc(Cl)c(Cl)c2)c(=S)c2cc(Cl)ccc21 |  |  | 89 | 54 | Lowering [10]: 28%; Lowering [11]: 50%
Cn1c(=O)n(CC(=O)O)c(=O)c2cc(Cl)ccc21 |  |  |  |  | inhibition [12]: 60%
C=CCn1c(=O)n(CC(=O)O)c(=O)c2cc(Br)ccc21 | Not significant | Not significant |  |  | inhibition [7]: 31%
O=C(O)Cn1c(=O)c2ccccc2n(-c2ccccc2)c1=O |  |  |  |  | inhibition [12]: 45%
O=C(O)CN1C(=O)c2cc(Cl)ccc2N(Cc2ccc(Br)cc2F)[S+]1[O-] (stereo not given) | Not significant | Not significant | 21 | 8 | 
O=C(O)Cn1c(=O)c2c(Cl)cccc2n(Cc2ccc(Br)cc2F)c1=O | Not significant |  | 70 | 33 | Lowering [13]: 46%
O=C(O)Cn1c(=O)c2cc(Br)ccc2n(Cc2ccc(Br)cc2F)c1=O |  |  |  |  | inhibition [1]: 83%; inhibition [2]: 71%; Lowering [14]: 60%; Lowering [15]: 76%
O=C(O)Cn1c(=O)c2cc([N+](=O)[O-])ccc2n(Cc2ccc(Br)cc2F)c1=O | Not significant | Not significant | 71 | 38 | 
CC(c1ccccc1)n1c(=O)n(CC(=O)O)c(=O)c2cc(Br)ccc21 (stereo not given) | Not significant |  |  |  | inhibition [16]: 34%
O=C(O)Cn1c(=O)c2cc(Br)ccc2n(Cc2ccc(C(F)(F)F)cc2)c1=O | Not significant | Not significant |  |  | inhibition [7]: 54%
O=C(O)Cn1c(=O)n(Cc2ccc(Cl)c(Cl)c2)c(=O)c2c3c(sc21)CCCC3 |  |  | 89 | 63 | Lowering [17]: Not significant; Lowering [18]: Not significant
O=C(O)Cn1c(=O)c2cc(Cl)ccc2n(Cc2ccc(Br)cc2F)c1=S |  |  | 70 | 24 | Lowering [10]: 39%; Lowering [11]: 60%
O=C(O)Cn1c(=O)c2ccccc2n1Cc1ccc(Br)cc1F |  |  |  |  | inhibition [19]: 40%; Lowering [20]: Not significant; Lowering [15]: 24%
COc1ccc(Cn2c(=O)n(CC(=O)O)c(=O)c3cc(Br)ccc32)cc1 | Not significant | Not significant | 31 | 11 | 
O=C(O)Cn1c2ccc([N+](=O)[O-])cc2c(=O)n1Cc1ccc(Cl)c(Cl)c1 |  |  |  |  | inhibition [1]: 41%; inhibition [2]: 27%; Lowering [21]: Not significant; Lowering [22]: Not significant
O=C(O)Cn1c(=O)c2ccc(Cl)cc2n(Cc2ccc(Br)cc2F)c1=O |  |  | 76 | 55 | Lowering [13]: 74%; Lowering [23]: 42%
